Assay outcomes (PubChem BioAssay)
TRPC6 activator = activators of mouse TRPC6 channel; HEK293-TRPC6 membrane potential dye fluorescence; stronger effect = higher value; B-score at 10 µM; 310,000 tested, 0.13% active; AID 2550; Q61143;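 active = B-score of the integrated fluorescence ratio above library mean plus 3 SD, and starting fluorescence ratio within library mean plus 5 SD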;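 note: higher score means more depolarization so channel activation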
Kir21 block = Kir2.1 (mouse) channel inhibition; HEK293-Kir2.1, FluxOR thallium flux fluorescence; stronger effect = lower value; 310,000 tested, 0.85% active; B-score at 10 µM;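 active = fluorescence ratio B-score at or below minus 3 SD of library scores, with starting-brightness B-score within 2 SD, cut at about -4.2 in these data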;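 note: channel flux triggered by added potassium and thallium sulfate stimulus; B-score of peak minus minimum fluorescence over baseline after thallium stimulus; more negative B-score means stronger Kir2.1 block with less thallium influx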
TRPC6 inh = blocks the mouse TRPC6 cation channel; HEK293-TRPC6, membrane potential dye, ACh-evoked depolarization; stronger effect = lower value; B-score at 10 µM; 310,000 tested, 1.1% active;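 active = B-score under library mean minus 3 SD, initial fluorescence not abnormally high, positive integrated signal ratio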;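 note: B-score derived from integrated fluorescence ratio over the kinetic read; more negative B-score means stronger inhibition of depolarization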
TRPC4 potent = allosteric potentiators of mouse TRPC4 channel; 310,000 tested, 0.42% active; HEK293 TRPC4beta/mu-opioid, DAMGO EC20, Fluo-4 Ca2+ flux; stronger effect = higher value; Q9QUQ5; B-score at 10 µM;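 active = B-score of calcium response area above 5 SD of library B-scores, with initial fluorescence ratio within 5 SD of library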;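 note: B-score of integrated fluorescence ratio over time as area under calcium response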
TRPC4 act = activators of mouse TRPC4 channel; HEK293 TRPC4beta/mu-opioid, Fluo4 calcium fluorescence; stronger effect = higher value; AID 2237; B-score at 10 µM; 310,000 tested, 0.49% active;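 active = B-score above 5 SD of library B-scores, and initial fluorescence ratio not above library mean plus 5 SD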;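 note: positive B-score marks a calcium rise read as TRPC4 activation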
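Material: HEK293 stable line with TRPC4beta plus mu-opioid receptor; technique: Fluo4 calcium-sensitive dye fluorescence, kinetic, 1 Hz baseline; timing: Fluo4 dye loading 45 min at room temperature, 110 s recording; controls: assay buffer as low control, maximal DAMGO as high control; read-out: integrated baseline-normalised fluorescence ratio, converted to per-well B score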
TRPC4 inh = blocks the mouse TRPC4 cation channel; Q9QUQ5; HEK293 TRPC4beta/mu-opioid, DAMGO-evoked Fluo4 calcium flux; stronger effect = lower value; B-score at 10 µM; 300,000 tested, 0.39% active; AID 2247;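 active = B-score over 3 SD under the library average, no early fluorescence shift, positive overall ratio signal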
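Material: HEK293 cells with stable TRPC4beta plus mu-opioid receptor expression; probe or stimulus: DAMGO in two steps, submaximal then maximal; technique: Fluo4 calcium fluorescence by kinetic imaging, 5 s 1 Hz baseline; measure: integrated fluorescence ratio relative to baseline, converted to per-well B score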
hERG inh = hERG (human) inhibition as Kir2.1 counter-screen; shares compounds with Kir21 block; hERG-expressing cells, thallium flux; inhibition, % at 10 µM; 320 tested, 20% active;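 note: host cells are CHO cells stably expressing hERG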
KCNK9 inh = tests whether Kir2.1 inhibitors also affect human KCNK9; shares compounds with Kir21 block; KCNK9-expressing cells, ion flux inhibition; inhibition, % at 10 µM; 320 tested, 5% active; AID 2329
Kir2-1 patch inh = blocks mouse Kir2.1 current in automated electrophysiology. inhibition, % at 25 µM. 320 tested, 71% active. Kir2.1 cells, automated patch-clamp current inhibition. shares compounds with Kir21 block
An asterisk follows results filed as active. An excerpt weighted towards active compounds, which were near 2.9% of everything screened. Unless noted, the rule behind the calls is not given here.

What do the screens show for `CN(C)c1ccc(C(C(=O)NCc2ccccc2)N(Cc2ccco2)C(=O)c2snc(C(N)=O)c2N)cc1` (stereo unspecified)?
TRPC6 activator: inactive; Kir21 block: 1.6; TRPC6 inh: inactive; TRPC4 potent: inactive; TRPC4 act: inactive; TRPC4 inh: inactive

Results for CCN1CCN(S(=O)(=O)c2c[nH]c(C(=O)OC)c2)CC1 ?
TRPC6 activator: inactive; Kir21 block: 0.06; TRPC6 inh: inactive; TRPC4 potent: inactive; TRPC4 act: inactive; TRPC4 inh: inactive

How did COc1ccc(C(C)(C)C)cc1NC(=O)Cn1cnnn1 do in these assays?
TRPC6 activator: inactive; Kir21 block: 0.81; TRPC6 inh: inactive; TRPC4 potent: inactive; TRPC4 act: inactive; TRPC4 inh: inactive

How did COc1ccccc1C(=O)NC(=O)COC(=O)C1CC2CCCC(C1)C2=O (stereo unspecified) do in these assays?
TRPC6 activator: inactive; Kir21 block: -0.41; TRPC6 inh: inactive; TRPC4 potent: inactive; TRPC4 act: inactive; TRPC4 inh: inactive

How did CC1CCC2=NN(C(=O)c3ccco3)C(O)(C(F)(F)F)C2C1 (stereo unspecified) do in these assays?
TRPC6 activator: inactive; Kir21 block: -0.82; TRPC6 inh: inactive; TRPC4 potent: inactive; TRPC4 act: inactive; TRPC4 inh: inactive

How did CCCN(CCC)S(=O)(=O)c1ccc(Cl)c(OC)c1 do in these assays?
TRPC6 activator: inactive; Kir21 block: -6.2*; TRPC6 inh: inactive; TRPC4 potent: inactive; TRPC4 act: inactive; TRPC4 inh: inactive; hERG inh: inactive; KCNK9 inh: inactive; Kir2-1 patch inh: 32%*

How did Clc1ccc(-c2csc(-c3cccnc3)n2)s1 do in these assays?
TRPC6 activator: inactive; Kir21 block: -0.01; TRPC6 inh: inactive; TRPC4 potent: inactive; TRPC4 act: inactive; TRPC4 inh: inactive

What do the screens show for `CCc1ccc(S(=O)(=O)NCCOc2cccc3cccnc23)cc1`?
TRPC6 activator: inactive; Kir21 block: -7*; TRPC6 inh: inactive; TRPC4 potent: inactive; TRPC4 act: inactive; TRPC4 inh: inactive; hERG inh: inactive; KCNK9 inh: inactive; Kir2-1 patch inh: inactive

Results for Cc1cc(Cl)cc(Br)c1OCCCNCC(C)O (stereo unspecified) ?
TRPC6 activator: inactive; Kir21 block: -9.3*; TRPC6 inh: inactive; TRPC4 potent: inactive; TRPC4 act: inactive; TRPC4 inh: inactive; hERG inh: inactive; KCNK9 inh: inactive; Kir2-1 patch inh: 39%*

Results for CSc1ccc(NC(=O)NCCCN2CCC(Cc3ccccc3)CC2)cc1 ?
TRPC6 activator: inactive; Kir21 block: -6*; TRPC6 inh: inactive; TRPC4 potent: inactive; TRPC4 act: inactive; TRPC4 inh: inactive; hERG inh: 75%*; KCNK9 inh: inactive; Kir2-1 patch inh: 20%*

Results for Cc1onc(-c2ccccc2)c1C(=O)NC(C)c1ccc2c(c1)OCO2 (stereo unspecified) ?
TRPC6 activator: inactive; Kir21 block: -0.94; TRPC6 inh: inactive; TRPC4 potent: inactive; TRPC4 act: inactive; TRPC4 inh: inactive

What do the screens show for `CCC(=O)N1CCc2cc(S(=O)(=O)N3CCCCCC3)ccc21`?
TRPC6 activator: inactive; Kir21 block: 0.18; TRPC6 inh: inactive; TRPC4 potent: inactive; TRPC4 act: inactive; TRPC4 inh: inactive

How did Cc1cc(SCC(=O)OCC(=O)N2CCCC2=O)c(C)cc1Br do in these assays?
TRPC6 activator: inactive; Kir21 block: 6.5; TRPC6 inh: inactive; TRPC4 potent: inactive; TRPC4 act: inactive; TRPC4 inh: inactive; hERG inh: inactive; KCNK9 inh: inactive; Kir2-1 patch inh: inactive

How did Cc1ccc(S(=O)(=O)Oc2ccccc2/C=N/N=C(N)N)cc1 do in these assays?
TRPC6 activator: inactive; Kir21 block: -11*; TRPC6 inh: inactive; TRPC4 potent: inactive; TRPC4 act: inactive; TRPC4 inh: inactive; hERG inh: 61%*; KCNK9 inh: inactive; Kir2-1 patch inh: inactive

Results for CCOC(=O)C(NS(=O)(=O)c1ccc(Br)cc1)C(C)C (stereo unspecified) ?
TRPC6 activator: inactive; Kir21 block: -8.5*; TRPC6 inh: inactive; TRPC4 potent: inactive; TRPC4 act: inactive; TRPC4 inh: inactive; hERG inh: inactive; KCNK9 inh: inactive; Kir2-1 patch inh: 49%*

Results for CCOc1ccc(S(=O)(=O)N2CCN(C)CC2)c(C)c1C ?
TRPC6 activator: inactive; Kir21 block: -1.3; TRPC6 inh: inactive; TRPC4 potent: inactive; TRPC4 act: inactive; TRPC4 inh: inactive

What do the screens show for `COc1ccccc1OCCCCN1CCN(C(c2ccccc2)c2ccccc2)CC1`?
TRPC6 activator: inactive; Kir21 block: -1.6; TRPC6 inh: inactive; TRPC4 potent: inactive; TRPC4 act: inactive; TRPC4 inh: inactive

What do the screens show for `S=C(NCCc1c[nH]c2ccccc12)NC1CCCC1`?
TRPC6 activator: inactive; Kir21 block: -2.4; TRPC6 inh: inactive; TRPC4 potent: inactive; TRPC4 act: inactive; TRPC4 inh: inactive

Results for COc1ccccc1C(=O)NCCC(=O)N1CCN(c2cccc(C(F)(F)F)c2)CC1 ?
TRPC6 activator: inactive; Kir21 block: 0.68; TRPC6 inh: inactive; TRPC4 potent: inactive; TRPC4 act: inactive; TRPC4 inh: inactive

Results for CCC(C)NCCOCCOc1ccccc1-c1ccccc1 (stereo unspecified) ?
TRPC6 activator: inactive; Kir21 block: -6.2*; TRPC6 inh: inactive; TRPC4 potent: inactive; TRPC4 act: inactive; TRPC4 inh: -7*; hERG inh: inactive; KCNK9 inh: inactive; Kir2-1 patch inh: 35%*

Results for O=C(CCCN1CCC(O)(c2ccc(Cl)cc2)CC1)c1ccc(F)cc1 ?
TRPC6 activator: inactive; Kir21 block: -5.5*; TRPC6 inh: inactive; TRPC4 potent: inactive; TRPC4 act: inactive; TRPC4 inh: inactive; KCNK9 inh: inactive; Kir2-1 patch inh: 55%*
